Calls of active or inactive are those of the source. The rule behind the calls is not given here.
Experiments:
DRG neuron [1] = experiment: Neuroprotective activity in Sprague-Dawley rat DRG neurons assessed as enhancement of neurite outgrowth at 0.01 to 1 uM after 24 hrs by confocal microscopic analysis; type: functional
Method in brief: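 DRG from adult male Sprague-Dawley rats dissociated; neurons cultured in defined Hams medium. Test agent incubated 24 h, then DIC images captured by confocal microscopy. Total neurite length per neuron measured morphometrically with a Weibel grid as crosspoints per cell, relative to control neurons of the same preparation. Mean ± SEM of 6 replicate cultures; one-way ANOVA with Tukey's post hoc test.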

DRG neuron [2] = experiment: Neuroprotective activity in Sprague-Dawley rat DRG neurons assessed as enhancement of neurite outgrowth at >10 nM after 24 hrs by confocal microscopic analysis; type: functional
Method in brief: (§1)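 Dissociated DRG neurons from adult male Sprague−Dawley rats cultured in defined medium with compound for 24 h. DIC images by confocal microscopy. Total neurite length per cell scored with Weibel-grid morphometry as intersects per cell, compared with control neurons of the same preparation. n = 6 replicate cultures; mean ± SEM; one-way ANOVA with Tukey's test.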

DRG neuron [3] = experiment: Neuroprotective activity in Sprague-Dawley rat DRG neurons assessed as sprouting of neurites at 1 uM after 24 hrs by confocal microscopic analysis; type: functional; method in brief: as §1
Mus musculus [4] = experiment: Neuroprotective activity in streptozotocin-induced C57BL/6J mouse diabetic neuropathy model assessed as prevention of motor neuron conduction velocity slowing at 10 to 100 mg/kg/day, po administered 6 days per week for 4 weeks; type: functional, organism-based
Method in brief: (§2)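 Type 1 diabetes induced in fasted mice by ip STZ 90 mg/kg in sterile citrate buffer on 2 consecutive days, confirmed 4 days later and at study end by tail-prick blood glucose (reflectance meter). Compound or vehicle (water) by oral gavage 6 days/week from diabetes onset for 4 weeks. Body weight, glucose, and sciatic MNCV recorded. MNCV taken at 37 °C under isoflurane, stimulating at sciatic notch and Achilles tendon (5 V, 0.05 ms square wave), recording in ipsilateral paw interosseus muscles. n = 10−12/group; mean ± SEM; one-way ANOVA with Dunnett's test.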

Mus musculus [5] = experiment: Antidiabetic activity in streptozotocin-induced C57BL/6J mouse diabetic neuropathy model assessed as effect on weight loss at 10 to 100 mg/kg/day, po administered 6 days per week for 4 weeks; type: functional, organism-based; method in brief: as §2
Mus musculus [6] = experiment: Toxicity in C57BL/6J mouse assessed as change in body weight at 10 to 100 mg/kg/day, po administered 6 days per week for 4 weeks (reference value: 26.7 +/- 0.4 g); type: organism-based; parameters: route oral; conditions: in vivo
[7] = Cmax in C57BL/6J mouse at 10 mg/kg, po by LC-MS/MS analysis; type: ADME, organism-based; parameters: dose 10 mg/kg, route oral; conditions: in vivo
Method in brief: (§3)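 Single oral dose […] given to control and STZ-diabetic mice; plasma analysed by LC−MS/MS. Samples vortexed 2 min, centrifuged, organic layer dried under N2 at room temperature and reconstituted in 0.2% TFA in MeOH/water 20:80. Standards 20–100 000 nM in water; internal standard response variable, not used for quantification.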

Mus musculus [8] = experiment: Toxicity in C57BL/6J mouse sciatic nerve assessed as motor neuron conduction velocity at 10 to 100 mg/kg/day, po administered 6 days per week for 4 weeks (reference value: 35.6 +/- 1.1 m/s); type: organism-based; parameters: route oral; conditions: in vivo
Mus musculus [9] = experiment: Antidiabetic activity in streptozotocin-induced C57BL/6J mouse diabetic neuropathy model assessed as effect on hyperglycemia at 10 to 100 mg/kg/day, po administered 6 days per week for 4 weeks; type: functional, organism-based; method in brief: as §2
Mus musculus [10] = experiment: Toxicity in C57BL/6J mouse assessed as unusual behavior at 10 to 100 mg/kg/day, po administered 6 days per week for 4 weeks; type: organism-based; parameters: route oral; conditions: in vivo
[11] = AUC (0 to t) in streptozotocin-induced C57BL/6J mouse diabetic neuropathy model at 10 mg/kg, po by LC-MS/MS analysis; type: ADME, organism-based; parameters: dose 10 mg/kg, route oral; conditions: in vivo; method in brief: as §3
[12] = Tmax in streptozotocin-induced C57BL/6J mouse diabetic neuropathy model at 10 mg/kg, po by LC-MS/MS analysis; type: ADME, organism-based; parameters: dose 10 mg/kg, route oral; conditions: in vivo; method in brief: as §3
[13] = AUC (0 to t) in C57BL/6J mouse at 10 mg/kg, po by LC-MS/MS analysis; type: ADME, organism-based; parameters: dose 10 mg/kg, route oral; conditions: plasma; method in brief: as §3
[14] = Tmax in C57BL/6J mouse at 10 mg/kg, po by LC-MS/MS analysis; type: ADME, organism-based; parameters: dose 10 mg/kg, route oral; conditions: in vivo; method in brief: as §3
[15] = Cmax in streptozotocin-induced C57BL/6J mouse diabetic neuropathy model at 10 mg/kg, po by LC-MS/MS analysis; type: ADME, organism-based; parameters: dose 10 mg/kg, route oral; conditions: in vivo; method in brief: as §3
[16] = Metabolic stability in mouse liver microsomes assessed as compound remaining at 2 uM after 1 hr by LC-MS/MS analysis; type: ADME, Microsome; conditions: read-out: Stability
Method in brief: (§4)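 2 μM compound incubated with mouse or human liver microsomes plus excess NADPH at 37 °C in a shaking water bath for 0 and 60 min (n = 6). Quenched with 2 volumes acetonitrile, centrifuged, supernatant diluted 1:1 with water, analysed by LC−MS/MS as % remaining. Propranolol control.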

[17] = Metabolic stability in human liver microsomes assessed as compound remaining at 2 uM after 1 hr by LC-MS/MS analysis; type: ADME, Microsome; conditions: read-out: Stability; method in brief: as §4
[18] = Permeability of the compound after 5 hrs by PAMPA; type: ADME; conditions: read-out: permeability
Method in brief: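 Precoated PAMPA plate warmed to room temperature. Donor: 25 μM compound in 5% DMSO/PBS; acceptor: 5% DMSO/PBS. Incubated 5 h at 25 °C in water bath. Donor and acceptor samples quantified by LC−MS/MS against calibration standards; mass retention also determined. Propranolol control.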

DRG neuron [19] = experiment: Neuroprotective activity in Sprague-Dawley rat DRG neurons assessed as enhancement of neurite outgrowth up to 1 uM after 24 hrs by confocal microscopic analysis; type: functional; method in brief: as §1
DRG neuron [20] = experiment: Neuroprotective activity in Sprague-Dawley rat DRG neurons assessed as enhancement of neurite outgrowth at 0.01 uM after 24 hrs by confocal microscopic analysis; type: functional; method in brief: as §1
Mus musculus [21] = experiment: Antidiabetic activity in streptozotocin-induced C57BL/6J mouse diabetic neuropathy model assessed as effect on weight loss at 1 to 10 mg/kg/day, po administered 6 days per week for 4 weeks; type: functional, organism-based; method in brief: as §2
Mus musculus [22] = experiment: Neuroprotective activity in streptozotocin-induced C57BL/6J mouse diabetic neuropathy model assessed as prevention of motor neuron conduction velocity slowing at 1 to 10 mg/kg/day, po administered 6 days per week for 4 weeks; type: functional, organism-based; method in brief: as §2
Mus musculus [23] = experiment: Antidiabetic activity in streptozotocin-induced C57BL/6J mouse diabetic neuropathy model assessed as effect on hyperglycemia at 1 to 10 mg/kg/day, po administered 6 days per week for 4 weeks; type: functional, organism-based; method in brief: as §2

COc1ccccc1OC[C@@H](O)CF
Activity (DRG neuron [1]): inactive

COc1ccccc1OCC(O)CO (racemic) [GUAIFENESIN]
Activity (DRG neuron [2]): Active
Activity (DRG neuron [3]): Active
Activity (Mus musculus [4]): Active
Activity (Mus musculus [5]): inactive
Activity (Mus musculus [6]): 27.1 g
Cmax [7]: 5.28 µM
Activity (Mus musculus [8]): 35.1 meter/s
Activity (Mus musculus [9]): inactive
Activity (Mus musculus [10]): Non-toxic
AUC(0-t) [11]: 1.91 µM·h
Tmax [12]: 4.98 min
AUC(0-t) [13]: 2.73 µM·h
Tmax [14]: 4.98 min
Cmax [15]: 5.27 µM

COc1ccccc1OC[C@@H](O)CO
remaining at 1 h, 2 µM [16]: 92.9%
remaining at 1 h, 2 µM [17]: 94.8%
Activity (DRG neuron [1]): inactive
Papp at 5 h [18]: 8.2 ×10⁻⁶ cm/s

Cc1ccccc1OCC(O)CO (racemic)
Activity (DRG neuron [1]): Active

COc1ccccc1NCC(O)CO (racemic)
Activity (DRG neuron [19]): inactive

COc1ccccc1OC[C@H](O)CO
remaining at 1 h, 2 µM [16]: 92.4%
remaining at 1 h, 2 µM [17]: 97.4%
Activity (DRG neuron [20]): Active
Activity (Mus musculus [21]): inactive
Cmax [7]: 0.44 µM
Activity (Mus musculus [22]): Active
Activity (Mus musculus [23]): inactive
AUC(0-t) [11]: 0.746 µM·h
Tmax [12]: 10 min
Papp at 5 h [18]: 6.3 ×10⁻⁶ cm/s
AUC(0-t) [13]: 0.737 µM·h
Tmax [14]: 10 min
Cmax [15]: 0.741 µM

CCc1ccccc1OCC(O)CO (stereo not given)
Activity (DRG neuron [1]): inactive
